Test results taken from ChEMBL document CHEMBL1133134, “Inhibition of dopamine receptors by endogenous amines: binding to striatal receptors and pharmacological effects on locomotor activity” (Bioorg Med Chem Lett, 2000).

How the values were obtained:
Type in all cases: subcellular, Brain
[1] = target: Sodium-dependent dopamine transporter (Rattus norvegicus, UniProt P23977); assay: The compound has been evaluated for its binding affinity towards Dopamine transporter by displacing the radioligand [3H]GBR-12935 (1.0 nM) in rat striatal synaptosomes.
Sequence of Sodium-dependent dopamine transporter (P23977 whole entry): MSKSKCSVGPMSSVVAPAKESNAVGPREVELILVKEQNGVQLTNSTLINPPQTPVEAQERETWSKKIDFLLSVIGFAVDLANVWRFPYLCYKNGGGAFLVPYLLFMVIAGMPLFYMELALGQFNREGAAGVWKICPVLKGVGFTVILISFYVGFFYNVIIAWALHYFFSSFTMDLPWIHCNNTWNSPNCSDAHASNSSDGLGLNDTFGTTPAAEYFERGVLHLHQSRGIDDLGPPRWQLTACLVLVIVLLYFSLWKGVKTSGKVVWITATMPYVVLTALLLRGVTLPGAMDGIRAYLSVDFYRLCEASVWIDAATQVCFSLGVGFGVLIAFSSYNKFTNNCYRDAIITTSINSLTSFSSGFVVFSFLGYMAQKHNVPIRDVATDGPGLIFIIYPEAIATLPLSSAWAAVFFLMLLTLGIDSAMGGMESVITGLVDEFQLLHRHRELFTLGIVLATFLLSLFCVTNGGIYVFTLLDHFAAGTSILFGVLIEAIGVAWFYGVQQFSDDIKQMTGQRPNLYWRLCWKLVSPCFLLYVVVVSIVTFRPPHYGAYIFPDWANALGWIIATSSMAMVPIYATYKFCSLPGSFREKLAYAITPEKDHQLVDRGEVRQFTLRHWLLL
In short: (§1)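 Rat striatal synaptosomes were incubated with a ³H-labelled radioligand. Nonspecific binding was defined with excess unlabelled ligand and subtracted: SCH23390 for D1, sulpiride for D2 and GBR12909 for the dopamine transporter. Ki was calculated from IC50 as IC50/(1+[L]/KD), where [L] is the radioligand concentration and KD its dissociation constant.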

[2] = target: D(1A) dopamine receptor (Rattus norvegicus, UniProt P18901); assay: The compound has been evaluated for its binding affinity towards Dopamine receptor D1 by displacing the radioligand [3H]SCH-23390 (1.5 nM) in rat striatal synaptosomes.; in short: as §1
Sequence of D(1A) dopamine receptor (P18901 whole entry): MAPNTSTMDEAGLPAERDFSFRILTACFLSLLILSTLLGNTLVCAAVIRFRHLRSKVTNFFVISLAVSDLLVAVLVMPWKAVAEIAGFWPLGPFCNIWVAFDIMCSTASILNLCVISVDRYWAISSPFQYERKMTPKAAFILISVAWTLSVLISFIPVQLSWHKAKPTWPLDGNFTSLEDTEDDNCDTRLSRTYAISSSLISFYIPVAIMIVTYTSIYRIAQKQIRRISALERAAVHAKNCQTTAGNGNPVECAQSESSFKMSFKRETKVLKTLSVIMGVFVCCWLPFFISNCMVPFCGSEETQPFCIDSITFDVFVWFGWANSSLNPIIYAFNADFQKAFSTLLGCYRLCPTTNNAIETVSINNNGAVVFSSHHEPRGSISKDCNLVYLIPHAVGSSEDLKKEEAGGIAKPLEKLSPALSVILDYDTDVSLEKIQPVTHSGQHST

[3] = target: D(2) dopamine receptor (Rattus norvegicus, UniProt P61169); assay: The compound has been evaluated for its binding affinity towards Dopamine receptor D2 by displacing the radioligand [3H]YM-09151-2 (0.5 nM) in rat striatal synaptosomes.; in short: as §1
Sequence of D(2) dopamine receptor (P61169 whole entry): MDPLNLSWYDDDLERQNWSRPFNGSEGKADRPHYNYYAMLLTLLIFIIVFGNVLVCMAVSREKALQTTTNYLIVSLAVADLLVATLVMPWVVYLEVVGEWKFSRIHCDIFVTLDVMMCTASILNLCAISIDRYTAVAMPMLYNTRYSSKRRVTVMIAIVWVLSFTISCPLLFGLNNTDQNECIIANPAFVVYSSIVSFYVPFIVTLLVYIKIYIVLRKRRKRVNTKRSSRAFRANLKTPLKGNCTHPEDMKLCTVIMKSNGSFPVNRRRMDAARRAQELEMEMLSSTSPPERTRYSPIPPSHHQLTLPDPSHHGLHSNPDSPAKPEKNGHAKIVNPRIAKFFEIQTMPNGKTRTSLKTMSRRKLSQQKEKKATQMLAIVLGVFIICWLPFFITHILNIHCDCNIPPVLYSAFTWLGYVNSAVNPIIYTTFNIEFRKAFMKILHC

Row | SMILES | Ki [1] [µM] | Ki [2] [µM] | Ki [3] [µM]
1 | Oc1ccc(CC2NCCc3ccccc32)cc1O (centres undefined) | 21.5 | 175 | 8.79
2 | Oc1cc2c(cc1O)C(Cc1ccccc1)NCC2 (centres undefined) | 57.6 | 9.27 | 0.64
3 | c1ccc(CC2NCCc3ccccc32)cc1 (centres undefined) | 36.6 | 249 | 3.57
